From ChEMBL document CHEMBL3286155, “Tricyclic pyrazoles. Part 6. Benzofuro[3,2-c]pyrazole: a versatile architecture for CB2 selective ligands” (Eur J Med Chem, 2014)
The source made the active and inactive calls. No cut-off for these calls is given here.

Tests used:
Homo sapiens = organism: Homo sapiens; assay: Selectivity ratio of Ki for CB1 receptor (unknown origin) to Ki for CB2 receptor (unknown origin)
Cannabinoid receptor 2 = Cannabinoid receptor 2 (Mus musculus, UniProt P47936); assay: Displacement of [3H]-CP-55,940 from CB2 receptor in CD1 mouse spleen homogenate after 1 hr by liquid scintillation counting analysis; assay type: tissue-based
Sequence of Cannabinoid receptor 2 (P47936 whole entry): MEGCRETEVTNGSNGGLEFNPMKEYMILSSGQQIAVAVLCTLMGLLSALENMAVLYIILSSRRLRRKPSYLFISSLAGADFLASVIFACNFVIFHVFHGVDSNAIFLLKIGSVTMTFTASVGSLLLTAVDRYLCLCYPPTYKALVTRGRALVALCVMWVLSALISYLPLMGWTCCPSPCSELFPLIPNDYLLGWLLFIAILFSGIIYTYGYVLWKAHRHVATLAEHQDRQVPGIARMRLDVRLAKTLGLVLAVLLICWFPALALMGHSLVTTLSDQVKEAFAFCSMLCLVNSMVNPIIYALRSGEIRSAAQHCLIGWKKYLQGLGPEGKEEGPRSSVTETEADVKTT
Summary of the method: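 Male CD1 mice killed by cervical dislocation; spleen homogenised in 20 vol ice-cold TME buffer (50 mM Tris-HCl, 1 mM EDTA, 3.0 mM MgCl2, pH 7.4), spun 1086 × g then 45,000 × g. Membranes incubated with 0.5–1.0 nM [3H]CP-55,940, 1 h, 30 °C, with 5 mg/mL fatty-acid-free BSA; nonspecific binding defined with CP-55,940. Filtration stop. Triplicates, five independent assays. Sigmoid fit for IC50, then Cheng-Prusoff Ki.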

Cannabinoid receptor 1 = Cannabinoid receptor 1 (Mus musculus, UniProt P47746); assay: Displacement of [3H]-CP-55,940 from CB1 receptor in CD1 mouse cerebellum-less brain homogenate after 1 hr by liquid scintillation counting analysis; assay type: tissue-based
Sequence of Cannabinoid receptor 1 (P47746 whole entry): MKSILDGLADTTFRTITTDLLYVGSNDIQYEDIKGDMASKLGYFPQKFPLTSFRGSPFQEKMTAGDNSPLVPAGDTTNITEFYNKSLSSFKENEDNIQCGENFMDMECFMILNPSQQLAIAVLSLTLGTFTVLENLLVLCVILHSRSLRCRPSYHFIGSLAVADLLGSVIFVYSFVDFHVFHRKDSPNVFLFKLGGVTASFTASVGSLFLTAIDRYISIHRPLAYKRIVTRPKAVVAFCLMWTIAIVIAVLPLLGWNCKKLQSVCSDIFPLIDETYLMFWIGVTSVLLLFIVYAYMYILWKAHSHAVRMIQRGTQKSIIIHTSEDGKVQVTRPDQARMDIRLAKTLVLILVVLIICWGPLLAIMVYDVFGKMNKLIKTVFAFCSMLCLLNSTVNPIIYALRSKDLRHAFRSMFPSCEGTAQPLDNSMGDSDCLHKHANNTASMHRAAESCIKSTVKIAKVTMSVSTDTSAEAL
Summary of the method: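 Membranes from brain (minus cerebellum) of male CD1 mice, homogenised in ice-cold TME buffer (50 mM Tris-HCl, 1 mM EDTA, 3.0 mM MgCl2, pH 7.4), incubated with 0.5-1.0 nM [3H]-CP-55,940 for 1 h at 30 °C with fatty acid-free BSA. Non-specific binding defined with CP-55,940. Filtration, then scintillation counting. Triplicates in five independent assays; IC50 from sigmoid fit, converted to Ki by Cheng-Prusoff.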

Mus musculus = organism: Mus musculus; assay: Selectivity ratio of Ki for CB1 receptor in CD1 mouse cerebellum-less brain homogenate to Ki for CB2 receptor in CD1 mouse spleen homogenate; assay type: tissue-based
Summary of the method: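 Ki measured in two assays. CB1 used male CD1 mouse brain (minus cerebellum) membranes and CB2 used spleen membranes, each with 0.5-1.0 nM [3H]-CP-55,940 for 1 h at 30 °C in TME buffer pH 7.4. IC50 converted by Cheng-Prusoff. Each Ki comes from five independent triplicate experiments, and the line is the ratio of the two Ki values.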

[1] = molecular target: Cannabinoid receptor 2 (Homo sapiens) (UniProt P34972); assay: Intrinsic activity at CB2 receptor in human HL60 cells assessed as upregulation of phosphorylated ERK1/2 expression at 10 nM after 15 mins by Western blotting analysis relative to control; assay type: cell-based; details: HL-60
Sequence of Cannabinoid receptor 2 (Homo sapiens) (P34972 whole entry): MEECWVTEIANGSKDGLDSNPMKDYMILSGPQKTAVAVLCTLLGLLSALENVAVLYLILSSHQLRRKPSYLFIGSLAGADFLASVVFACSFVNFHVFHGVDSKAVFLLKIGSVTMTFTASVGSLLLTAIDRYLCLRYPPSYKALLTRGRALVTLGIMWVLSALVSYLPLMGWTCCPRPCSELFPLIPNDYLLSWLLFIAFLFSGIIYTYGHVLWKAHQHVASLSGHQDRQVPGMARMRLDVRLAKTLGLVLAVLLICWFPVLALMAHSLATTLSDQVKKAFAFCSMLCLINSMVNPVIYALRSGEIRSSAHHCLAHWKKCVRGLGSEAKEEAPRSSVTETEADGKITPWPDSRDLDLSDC
Summary of the method: (§1)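 HL-60 human promyelocytic leukaemia cells were treated for 15 min with compounds in culture medium with 1% DMSO. Cells were pelleted, washed in PBS and lysed at 4 °C. Phospho-ERK1/2 in total extracts was detected by western blot with anti-phospho-ERK1/2 clone AW39R and chemiluminescence. Results expressed as mean percentage of vehicle (100%) ± SEM.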

[2] = molecular target: Cannabinoid receptor 2 (Homo sapiens) (UniProt P34972); assay: Intrinsic activity at CB2 receptor in human HL60 cells assessed as upregulation of phosphorylated ERK1/2 expression at 10 nM after 15 mins by Western blotting analysis in presence of CB2 receptor antagonist AM630; assay type: cell-based; details: HL-60
Summary of the method: (§2)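 HL-60 cells were pre-treated 5 min with CB2 antagonist AM630 (75 nM), then exposed 15 min to agonist in medium with 1% DMSO. Phospho-ERK1/2 in cell lysates was measured by western blot with anti-phospho-ERK1/2 clone AW39R. Controls were AM630 alone and agonist without pre-treatment. Results given as mean percentage of vehicle (100%) ± SEM.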

[3] = molecular target: Cannabinoid receptor 2 (Homo sapiens) (UniProt P34972); assay: Intrinsic activity at CB2 receptor in human HL60 cells assessed as upregulation of phosphorylated ERK1/2 expression at 75 nM after 15 mins by Western blotting analysis relative to control; assay type: cell-based; details: HL-60; summary of the method: as §1
[4] = molecular target: Cannabinoid receptor 2 (Homo sapiens) (UniProt P34972); assay: Intrinsic activity at CB2 receptor in human HL60 cells assessed as upregulation of phosphorylated ERK1/2 expression at 75 nM after 15 mins by Western blotting analysis in presence of CB2 receptor antagonist AM630; assay type: cell-based; details: HL-60; summary of the method: as §2
[5] = molecular target: Cannabinoid receptor 2 (Homo sapiens) (UniProt P34972); assay: Intrinsic activity at CB2 receptor in human HL60 cells assessed as upregulation of phosphorylated ERK1/2 expression at 5 nM after 15 mins by Western blotting analysis relative to control; assay type: cell-based; details: HL-60; summary of the method: as §1
[6] = molecular target: Cannabinoid receptor 2 (Homo sapiens) (UniProt P34972); assay: Intrinsic activity at CB2 receptor in human HL60 cells assessed as upregulation of phosphorylated ERK1/2 expression at 5 nM after 15 mins by Western blotting analysis in presence of CB2 receptor antagonist AM630; assay type: cell-based; details: HL-60; summary of the method: as §2
[7] = molecular target: Cannabinoid receptor 2 (Homo sapiens) (UniProt P34972); assay: Intrinsic activity at CB2 receptor in human HL60 cells assessed as upregulation of phosphorylated ERK1/2 expression at 50 nM after 15 mins by Western blotting analysis relative to control; assay type: cell-based; details: HL-60; summary of the method: as §1
[8] = molecular target: Cannabinoid receptor 2 (Homo sapiens) (UniProt P34972); assay: Intrinsic activity at CB2 receptor in human HL60 cells assessed as upregulation of phosphorylated ERK1/2 expression at 50 nM after 15 mins by Western blotting analysis in presence of CB2 receptor antagonist AM630; assay type: cell-based; details: HL-60; summary of the method: as §2

## Cc1ccc2c(c1)Cc1c(C(=O)NN3CCCCC3)nn(-c3ccc(Cl)cc3Cl)c1-2
Homo sapiens
  Ratio Ki: 9810

## Cc1ccc2c(c1)oc1c(C(=O)N[C@H]3CC4CC[C@]3(C)C4(C)C)nn(-c3ccc(Cl)cc3Cl)c12
Cannabinoid receptor 2
  Ki: 3.5 nM
Cannabinoid receptor 1
  Ki: 469 nM
Mus musculus
  Ratio Ki: 134
[1]
  Intrinsic activity: 189%
[2]
  Intrinsic activity: inactive

## Cc1ccc2c(c1)oc1c(C(=O)NN3CCOCC3)nn(-c3ccc(Cl)cc3Cl)c12
Mus musculus
  Ratio Ki: 108
[3]
  Intrinsic activity: 178%
[4]
  Intrinsic activity: inactive

## Cc1ccc2c(c1)oc1c(C(=O)N[C@@H]3C[C@H](C)CC[C@H]3C(C)C)nn(-c3ccc(Cl)cc3Cl)c12
Cannabinoid receptor 2
  Ki: 2.3 nM
Cannabinoid receptor 1
  Ki: 38.2 nM
Mus musculus
  Ratio Ki: 16.6
[5]
  Intrinsic activity: 193%
[6]
  Intrinsic activity: inactive

## Cc1ccc2c(c1)oc1c(C(=O)NC34CC5CC(CC(C5)C3)C4)nn(-c3ccc(Cl)cc3Cl)c12
Mus musculus
  Ratio Ki: 13
[3]
  Intrinsic activity: 175%
[4]
  Intrinsic activity: inactive

## Cc1ccc2c(c1)oc1c(C(=O)N[C@@H]3CC4CC([C@H]3C)C4(C)C)nn(-c3ccc(Cl)cc3Cl)c12 (stereo not given in full)
Cannabinoid receptor 2
  Ki: 3.7 nM
Cannabinoid receptor 1
  Ki: 2400 nM
Mus musculus
  Ratio Ki: 648
[5]
  Intrinsic activity: 205%
[6]
  Intrinsic activity: inactive

## Cc1ccc2c(c1)oc1c(C(=O)NN3CCCCC3)nn(-c3ccc(Cl)cc3Cl)c12
Mus musculus
  Ratio Ki: 139
[7]
  Intrinsic activity: 205%
[8]
  Intrinsic activity: inactive

## Cc1ccc2c(c1)oc1c(C(=O)NC3CCCCC3)nn(-c3ccc(Cl)cc3Cl)c12
Mus musculus
  Ratio Ki: 79.9
[7]
  Intrinsic activity: 196%
[8]
  Intrinsic activity: inactive

## Cc1ccc2c(c1)oc1c(C(=O)NC3C4CC5CC(C4)CC3C5)nn(-c3ccc(Cl)cc3Cl)c12 (stereo not given)
Mus musculus
  Ratio Ki: 30.7
[7]
  Intrinsic activity: 187%
[8]
  Intrinsic activity: inactive

## Cc1ccc2c(c1)oc1c(C(=O)N[C@H]3C4(C)CCC(C4)C3(C)C)nn(-c3ccc(Cl)cc3Cl)c12 (stereo not given in full)
Cannabinoid receptor 2
  Ki: 2.5 nM
Cannabinoid receptor 1
  Ki: 257 nM
Mus musculus
  Ratio Ki: 103
[1]
  Intrinsic activity: 200%
[2]
  Intrinsic activity: inactive

## Cc1c(C(=O)c2cccc3ccccc23)c2cccc3c2n1[C@H](CN1CCOCC1)CO3
[3]
  Intrinsic activity: 190%

## Cc1ccc2c(c1)oc1c(C(=O)NN3CCCC3)nn(-c3ccc(Cl)cc3Cl)c12
Mus musculus
  Ratio Ki: 92.3
[3]
  Intrinsic activity: 185%
[4]
  Intrinsic activity: inactive
